Experimental findings from ChEMBL document CHEMBL1166015, “Design, synthesis, and docking of highly hypolipidemic agents: Schizosaccharomyces pombe as a new model for evaluating alpha-asarone-based HMG-CoA reductase inhibitors” (Bioorg Med Chem, 2010) are described below.

Assay [1] addresses T1, 3-hydroxy-3-methylglutaryl-coenzyme A reductase (Schizosaccharomyces pombe 972h-, UniProt Q10283).
T1 sequence (Q10283 whole entry): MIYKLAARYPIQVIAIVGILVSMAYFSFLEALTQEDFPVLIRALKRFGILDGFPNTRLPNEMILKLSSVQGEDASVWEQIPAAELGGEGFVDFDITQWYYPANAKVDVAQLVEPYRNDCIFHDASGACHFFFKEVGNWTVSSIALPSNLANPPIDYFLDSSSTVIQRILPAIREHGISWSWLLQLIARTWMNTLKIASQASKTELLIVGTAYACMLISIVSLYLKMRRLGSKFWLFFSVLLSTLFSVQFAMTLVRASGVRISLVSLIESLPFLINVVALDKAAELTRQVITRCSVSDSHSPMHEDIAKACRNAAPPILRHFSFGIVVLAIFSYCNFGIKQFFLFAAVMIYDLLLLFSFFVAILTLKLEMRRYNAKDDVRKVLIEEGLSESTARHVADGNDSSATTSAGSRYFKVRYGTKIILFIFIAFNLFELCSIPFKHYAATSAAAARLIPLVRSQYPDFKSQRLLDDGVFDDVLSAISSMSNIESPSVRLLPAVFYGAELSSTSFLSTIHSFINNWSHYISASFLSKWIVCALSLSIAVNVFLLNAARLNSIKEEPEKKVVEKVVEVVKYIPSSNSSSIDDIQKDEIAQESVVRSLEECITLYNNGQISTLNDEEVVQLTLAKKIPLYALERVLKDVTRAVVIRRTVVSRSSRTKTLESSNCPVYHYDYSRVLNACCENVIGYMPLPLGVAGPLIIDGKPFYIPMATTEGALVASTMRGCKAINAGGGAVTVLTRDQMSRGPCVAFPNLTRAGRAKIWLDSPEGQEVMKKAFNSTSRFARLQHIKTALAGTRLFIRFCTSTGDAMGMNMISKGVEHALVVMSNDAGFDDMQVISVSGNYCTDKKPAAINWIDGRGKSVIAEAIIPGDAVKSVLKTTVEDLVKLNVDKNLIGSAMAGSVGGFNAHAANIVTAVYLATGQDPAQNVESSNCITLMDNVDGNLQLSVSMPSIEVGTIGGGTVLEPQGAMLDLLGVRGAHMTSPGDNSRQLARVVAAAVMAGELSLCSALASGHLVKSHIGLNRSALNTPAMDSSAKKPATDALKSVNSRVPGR
Put plainly: Inhibition of Schizosaccharomyces pombe HMG-CoA reductase by spectrophotometry. Conditions: read-out: IC50. In short, it runs like this:
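Membrane HMGR partially purified from S. pombe 972 h (YPD, 28 °C, 48 h) via centrifugation, Triton X-100 solubilization, 65 °C heat step, ammonium sulfate and calcium phosphate gel. Enzyme activated 37 °C 30 min, pre-incubated with compound (DMSO stocks 1–5 mM) 30 min at 37 °C. Assay: 200 µg enzyme, 0.13 mM HMG-CoA, 50 mM Tris-HCl pH 7.5; started with 0.13 mM NADPH; A340 decrease over 2 min; triplicate; IC50 derived.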

In assay [2] the test system is Mus musculus. In words: Hypolipidemic activity in ICR mouse assessed as decrease in Tyloxapol-induced LDL-cholesterol level at 50 mg/kg, ip administered 1 hr before Tyloxapol challenge and 22, 48 hrs after Tyloxapol challenge measured after 22 hrs relative to control. Details: scale not given: the % may be the effect or the level left. Conditions: route oral, in the assay text read “po administered” for “ip administered”. It counts as functional. A digest of the protocol: (§1)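 Male ICR mice (24–27 g), groups of six. Hyperlipidemia induced by ip Tyloxapol (Triton WR 1339) 400 mg/kg in water. Drug given at 5 mL/kg 1 h before and 22 and 48 h after injection; vehicle controls. Blood drawn 22 h post-injection by periorbital bleeding. Serum total cholesterol, HDL-C and triglycerides measured on an automatic analyzer; LDL-C by the Friedewald equation. Values are % of the Tyloxapol group, mean ± SE.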

Assay [3] deals with Mus musculus. Put plainly: Hypolipidemic activity in ICR mouse assessed as decrease in Tyloxapol-induced total cholesterol level at 100 mg/kg, ip administered 1 hr before Tyloxapol challenge and 22, 48 hrs after Tyloxapol challenge measured after 22 hrs relative to control. It counts as functional. Details: scale not given: the % may be the effect or the level left. Conditions: route oral, in the assay text read “po administered” for “ip administered”. In short, it runs like this: as §1

Assay [4] has as its system Mus musculus. In words: Hypolipidemic activity in ICR mouse assessed as decrease in Tyloxapol-induced HDL-cholesterol level at 50 mg/kg, ip administered 1 hr before Tyloxapol challenge and 22, 48 hrs after Tyloxapol challenge measured after 22 hrs relative to control. It counts as functional. Details: scale not given: the % may be the effect or the level left. Conditions: route oral, in the assay text read “po administered” for “ip administered”. In short, it runs like this:
as §1

Assay [5] deals with Mus musculus. In words: Hypolipidemic activity in high cholesterol diet fed ICR mouse assessed as reduction of HDL cholesterol level at 100 mg/kg/day, po after 12 hrs of last cholesterol challenge relative to control. Details: scale not given: the % may be the effect or the level left.
Assay [6] deals with Mus musculus. Put plainly: Hypolipidemic activity in ICR mouse assessed as decrease in Tyloxapol-induced HDL-cholesterol level at 100 mg/kg, ip administered 1 hr before Tyloxapol challenge and 22, 48 hrs after Tyloxapol challenge measured after 22 hrs relative to control. It counts as functional. Details: scale not given: the % may be the effect or the level left. Conditions: route intraperitoneal. A digest of the protocol:
as §1

The subject of assay [7] is Mus musculus. Put plainly: Hypolipidemic activity in ICR mouse assessed as decrease in Tyloxapol-induced triglyceride level at 50 mg/kg, ip administered 1 hr before Tyloxapol challenge and 22, 48 hrs after Tyloxapol challenge measured after 22 hrs relative to control. It counts as functional. Details: scale not given: the % may be the effect or the level left. Conditions: route intraperitoneal. In short, it runs like this: as §1

The subject of assay [8] is Mus musculus. Put plainly: Hypolipidemic activity in high cholesterol diet fed ICR mouse assessed as reduction of HDL cholesterol level at 50 mg/kg/day, po after 12 hrs of last cholesterol challenge relative to control. Details: scale not given: the % may be the effect or the level left.
The subject of assay [9] is Mus musculus. In words: Hypolipidemic activity in high cholesterol diet fed ICR mouse assessed as reduction of total cholesterol level at 100 mg/kg/day, ip after 12 hrs of last cholesterol challenge relative to control. It counts as functional. Details: scale not given: the % may be the effect or the level left. Conditions: route intraperitoneal. In short, it runs like this:
(§2)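 Male ICR mice (24–27 g), six per group, were fed a high-cholesterol diet ad libitum for 6 days (1.0% cholesterol, 0.5% sodium cholate, 5% butter, 30% sucrose, 10% casein, 53.5% chow). Basal-diet mice served as controls. Dosing was 5 mL/kg and solutions were made fresh. Mice were fasted 12 h before sacrifice and bled periorbitally. Serum TC, HDL-C and TG were read on an analyzer, with LDL-C by Friedewald.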

For assay [10], the system named is Mus musculus. Put plainly: Hypolipidemic activity in ICR mouse assessed as decrease in Tyloxapol-induced triglyceride level at 100 mg/kg, ip administered 1 hr before Tyloxapol challenge and 22, 48 hrs after Tyloxapol challenge measured after 22 hrs relative to control. It counts as functional. Details: scale not given: the % may be the effect or the level left. Conditions: route intraperitoneal. A digest of the protocol:
as §1

For assay [11], the system named is Mus musculus. Put plainly: Hypolipidemic activity in high cholesterol diet fed ICR mouse assessed as reduction of LDL cholesterol level at 100 mg/kg/day, po after 12 hrs of last cholesterol challenge relative to control. Details: scale not given: the % may be the effect or the level left.
Assay [12] deals with Mus musculus. Put plainly: Hypolipidemic activity in high cholesterol diet fed ICR mouse assessed as reduction of total cholesterol level at 50 mg/kg, ip after 12 hrs of last cholesterol challenge relative to control. It counts as functional. Details: scale not given: the % may be the effect or the level left. Conditions: route intraperitoneal. In short, it runs like this:
as §2

The subject of assay [13] is Mus musculus. Put plainly: Hypolipidemic activity in high cholesterol diet fed ICR mouse assessed as reduction of triglyceride level at 50 mg/kg/day, po after 12 hrs of last cholesterol challenge relative to control. Details: scale not given: the % may be the effect or the level left.
Assay [14] concerns Mus musculus. Put plainly: Hypolipidemic activity in ICR mouse assessed as decrease in Tyloxapol-induced total cholesterol level at 50 mg/kg, ip administered 1 hr before Tyloxapol challenge and 22, 48 hrs after Tyloxapol challenge measured after 22 hrs relative to control. It counts as functional. Details: scale not given: the % may be the effect or the level left. Conditions: route oral, in the assay text read “po administered” for “ip administered”. A digest of the protocol: as §1

Assay [15] concerns Mus musculus. In words: Hypolipidemic activity in high cholesterol diet fed ICR mouse assessed as reduction of LDL cholesterol level at 50 mg/kg/day, po after 12 hrs of last cholesterol challenge relative to control. Details: scale not given: the % may be the effect or the level left.
In assay [16] the test system is Mus musculus. Put plainly: Hypolipidemic activity in high cholesterol diet fed ICR mouse assessed as reduction of triglyceride level at 100 mg/kg/day, po after 12 hrs of last cholesterol challenge relative to control. Details: scale not given: the % may be the effect or the level left.
For assay [17], the system named is Mus musculus. In words: Hypolipidemic activity in ICR mouse assessed as decrease in Tyloxapol-induced LDL-cholesterol level at 100 mg/kg, ip administered 1 hr before Tyloxapol challenge and 22, 48 hrs after Tyloxapol challenge measured after 22 hrs relative to control. It counts as functional. Details: scale not given: the % may be the effect or the level left. Particulars: route oral, in the assay text read “po administered” for “ip administered”. A digest of the protocol:
as §1

In the case of `COC(=O)COc1ccccc1C`, the IC50 (as a rule, the concentration at which inhibition is half-maximal) in assay [1] worked out at 91.3 µM.
`CCCCc1cc(OC)c(OC)cc1OC`: the IC50 in [1] stood at 219 µM.
Still for that read-out and setting: the same measure for `CCc1ccc(OCC(=O)OC)c([N+](=O)[O-])c1`: 197 µM.
In the case of `C=CCc1cc(OC)c(OC)cc1O`, the Activity is reported as -42.98% in the assay with Mus musculus [2]; -54.11% in the assay on Mus musculus [3]; -39.67% with Mus musculus [4]; -35.96% in the assay on Mus musculus [5]; -41.77% in the assay with Mus musculus [6]; -23.2% in the assay with Mus musculus [7]. In addition, the Activity is reported as -40.08% in the assay on Mus musculus [8]; -40.67% in the assay with Mus musculus [9]; -6.83% in the assay with Mus musculus [10]; -44.22% in the assay on Mus musculus [11]; -33.45% in the assay on Mus musculus [12]; -37.78% in the assay on Mus musculus [13]. The Activity is given as -49.79% with Mus musculus [14], 26.49% in the assay on Mus musculus [15], -42.39% in the assay with Mus musculus [16] and -52.07% with Mus musculus [17]. Moreover, in [1], the IC50 worked out at 78.8 µM.
Regarding `C/C=C/c1ccc(OCCNC(=O)c2ccc(Cl)cc2)c(OC)c1`, the half-maximal inhibitory concentration (IC50) in [1] was found to be 129 µM.
Regarding `CCCc1cc(OC)c(OC)cc1O`, the Activity is recorded as -66.67% in the assay with Mus musculus [2]; -55.75% in the assay with Mus musculus [3]; -38.67% with Mus musculus [4]; -23.07% in the assay on Mus musculus [5]; -37.36% in the assay with Mus musculus [6]; -60.69% with Mus musculus [7]. Further, the Activity is given as -72.01% in the assay with Mus musculus [8]; -24.12% with Mus musculus [9]; -14.84% with Mus musculus [10]; -22.77% in the assay with Mus musculus [11]; -59.76% in the assay on Mus musculus [12]; -62.42% in the assay with Mus musculus [13]. Besides, the Activity in the assay on Mus musculus [14] is recorded as -76.85%; with Mus musculus [15], -60.81%; in the assay with Mus musculus [16], -38.38%; in the assay with Mus musculus [17], -35.05%. Further, the IC50 in assay [1] turned out to be 73.6 µM.
With `CCc1ccccc1OCC(=O)OC`, in [1], the IC50 worked out at 506 µM.
The same measure, in the same setting: the same measure for `CCc1ccc(OCC(=O)OC)cc1`: 1320 µM; for `CCOC(=O)COc1cccc(C)c1`: 182 µM.
For `CCOC(=O)COc1cccc(CC)c1`, the IC50 in assay [1] came out at 1620 µM.
Still for that read-out and setting: under `C=CCc1ccc(OCC(=O)OCC)c(OC)c1` stands 156 µM.
